# Compounds with a hit are over-represented: about 1.9% of the library has one in this group of screens.
# Rin1 Abl inh: inhibitors of Rin1-Abl protein binding, primary screen, biochemical, TR-FRET; AID 588664, 2011; Tyrosine-protein kinase ABL1 (Homo sapiens) + Ras and Rab interactor 1 (Homo sapiens), …; actives 0.4% (n = 360,000); inhibition, % at 7.35 µM; in the data active = inhibition above about 5%, passing the limit was not always enough
# NadD inh: inhibitors of S. aureus NadD, primary screen, biochemical, colorimetric, uHTS | Nicotinate-nucleotide adenylyltransferase NadD (Staphylococcus aureus N315) | purified NadD enzyme, colorimetric absorbance read-out | inhibition, % at 20 µM | actives 0.78% (n = 360,000) | AID 602399, 2012; in the data active = inhibition above about 26%
# Rpn11 inh: Rpn11 (PSMD14) deubiquitinase inhibitors, primary screen, biochemical, fluorescence polarization, uHTS | 26S proteasome non-ATPase regulatory subunit 14 (Homo sapiens), O00487 | inhibition, % at 20 µM | human 26S proteasome, Ub4-pepOG fluorescence polarization; 20S core pre-blocked with epoxomicin | actives 0.59% (n = 360,000);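 active = inhibition at 20 µM, scaled to each plate's controls, above about 33%, limit read from the data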
# Target sequence (O00487 whole entry, looked up): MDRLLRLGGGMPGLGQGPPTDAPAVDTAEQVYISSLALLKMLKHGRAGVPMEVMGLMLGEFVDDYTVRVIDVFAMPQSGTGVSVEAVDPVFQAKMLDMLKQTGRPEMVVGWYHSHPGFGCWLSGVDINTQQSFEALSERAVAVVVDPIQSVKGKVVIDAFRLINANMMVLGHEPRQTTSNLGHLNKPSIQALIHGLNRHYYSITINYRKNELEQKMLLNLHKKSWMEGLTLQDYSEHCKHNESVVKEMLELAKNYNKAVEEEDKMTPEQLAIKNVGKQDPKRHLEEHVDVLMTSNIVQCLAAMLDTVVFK
# XiGFP reactiv: activators of inactive X chromosome reactivation, primary screen, imaging, XiGFP fibroblasts, GFP high-content imaging, set 2. XiGFP mouse fibroblasts, % GFP-positive cells imaging, 3 d; cells co-treated with 5-aza-dC sensitizer; scaled so ellipticine positive control = 100%. activation, % at 7.58 µM. actives 0.055% (n = 360,000);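 active = mean normalized replicate activation at least 10% and every replicate at or above 10%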;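 also: 0% = median of on-plate neutral control wells and 100% = ellipticine 6 µM median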
#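 System: 68-5-11 XiGFP fibroblast line | Buffer or medium: DMEM containing 5-aza-dC | Compound: Single point | Times: Compounds 3 days, fix/stain 15 min at room temperature | Benchmarks: Positive control ellipticine, 6 µM final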
# ABHD5 PLIN5 PPI: ABHD5-PLIN5 interaction inhibitors, primary screen, cell lysate, split luciferase complementation, luminescence. actives 0.78% (n = 360,000). inhibition, % at 4 µM. Perilipin-5 (Homo sapiens) + 1-acylglycerol-3-phosphate O-acyltransferase ABHD5 (Homo …. AID 602281, 2012. Split G. princeps luciferase complementation, 4 h;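 active = inhibition above the mean inhibition across every tested compound plus 3 SD, cut at about 22% in these data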;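 also: 0% = DMSO only wells and the 100% control is not disclosed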
# Starred values were filed as active, the others as inactive; nt = no result shown; ! = not active in a repeat.
SMILES,Rin1 Abl inh,NadD inh,Rpn11 inh,XiGFP reactiv,ABHD5 PLIN5 PPI
C=Cc1ncc(OC)c2c1[nH]c1ccccc12,1,-1,-2,nt,24*
O=C(O)COc1ccccc1C(Nc1ccccn1)c1cc(Cl)c2cccnc2c1O (stereo not drawn),3,38*,19,0,0
COc1ccc2c3c(n(C)c2c1)[C@@H](CO)N(CC1CCOCC1)CC31CN(C(=O)c2cccc(F)c2)C1,nt,nt,nt,0,nt
Cc1ccccc1-c1ccc([C@@H]2[C@@H](CO)N3C(=O)CN(C(=O)Nc4ccccc4)C[C@H]23)cc1,nt,nt,nt,1,nt
OCCOCCN1CCN(C2=Nc3ccccc3Sc3ccccc32)CC1,-3,0,-2,0,23*!
COCc1ccc(-c2ccc3c(c2)c(C#Cc2ccsc2)c(-c2cc(OC)cc(OC)c2)n3C)cc1,-1,2,7,0,-3
Cc1ccc(O)c(N=Cc2cc(Cc3ccccc3)cc([N+](=O)[O-])c2O)c1,1,54*,0,0,2
COc1ccc(OC)c2sc(N(CCCN(C)C)C(=O)CCS(=O)(=O)c3ccccc3)nc12,6,-3,-6,0,39*
Cc1ccc(S(=O)(=O)Nc2ccc3c(c2)C(=O)N([C@H](C)CO)C[C@@H](C)[C@H](CN(C)C(=O)C2CCCCC2)OCCCC[C@@H](C)O3)cc1,nt,nt,nt,0,nt
O=C1C2C(C(=O)N1/N=C/c1ccc([N+](=O)[O-])o1)C1C=CC2C12CC2 (stereo not drawn),1,0,-2,1,0
COc1cccc(C(=O)/C=C/Nc2ccc(S(=O)(=O)Nc3cccc(C(C)=O)c3)cc2)c1,0,7,8,nt,7
O=C1/C(=C\c2ccccn2)SC(=S)N1c1ccc(S(=O)(=O)Nc2nccs2)cc1,-1,44*,5,0,-15
CN(C)c1ccc(C#Cc2ccc3cc(CCO)oc(=O)c3c2)cc1,-122,4,64*,nt,0
O=C(CN1C(=O)/C(=C/c2cccc(Br)c2)SC1=S)NC1=NCCS1,2,34*,28,1,1
CC1CCN(Cc2c(C(=O)N/N=C/c3cc(Cl)ccc3O)nnn2-c2nonc2N)CC1,0,30*,-2,0,-2
O=C(CCCn1cc([N+](=O)[O-])cn1)NCc1ccccc1,-4,-4,-2,0,1
C[C@@H]1CN([C@@H](C)CO)C(=O)c2cc(C#CCc3ccccc3)cnc2O[C@H]1CN(C)C(=O)C1CCCCC1,nt,nt,nt,-1,nt
C[C@@H]1CN([C@H](C)CO)C(=O)c2cc(-c3cccc(C(=O)N(C)C)c3)cnc2O[C@H]1CN(C)S(=O)(=O)c1cccc(F)c1,nt,nt,nt,1,nt
CCCNC(=O)N1C[C@H](C)[C@H](OC)CN(C)C(=O)c2ccc(NS(=O)(=O)CC(F)(F)F)cc2OC[C@H]1C,nt,nt,nt,0,nt
C[C@H]1[C@H](C)CC[C@]2(C(=O)O)CC[C@]3(C)C(=CC[C@@H]4[C@@]5(C)C[C@@H](O)[C@H](O)C(C)(C)[C@@H]5CC[C@]43C)[C@H]12,3,35*,2,nt,0
CC(C)CC(=O)Nc1ccc(N2CCN(C(=O)c3cccs3)CC2)cc1,-2,-1,10,0,-1
Fc1ccc2c(c1)C(c1ccc(N3CCOCC3)cc1)=NNC(c1cccs1)=N2,-1,10,82*,nt,1
C#CCOCCOCCOCCNc1nc(N2CCN(C(=O)CCCCCCCCCCNC(=O)[C@H](CCCCN)n3cc(CCCC(=O)O)nn3)CC2)nc(N2CCN(C(=O)CCCCCCCCCCNC(=O)[C@H](CCCN=C(N)N)n3cc(C[C@@H](C)CC)nn3)CC2)n1,6,27,8,nt,45*
O=C(O[C@@H]1OC2COC(=O)c3cc(O)c(O)c(O)c3-c3c(cc(O)c(O)c3O)C(=O)O[C@@H]([C@H]1O)[C@@H]2O)c1cc(O)c(O)c(O)c1,69*,10,nt,nt,28*
C=C(C)Cn1c(SCC(=O)N/N=C/c2c(O)ccc3ccccc23)nc2ccccc2c1=O,0,35*,22,nt,-6
SMILES,Rin1 Abl inh,NadD inh,Rpn11 inh,XiGFP reactiv,ABHD5 PLIN5 PPI
NC(=S)N=Nc1c(O)cc(O)c2[nH]c(=O)ccc12,14*,18,-13,0,29*
CCNC(=O)C[C@@H]1CC[C@H]2[C@H](COc3ccc(NC(=O)c4cccc(C(F)(F)F)c4)cc3C(=O)N2C)O1,nt,nt,nt,1,nt
C[C@@H]1CCCCO[C@H](CN(C)C(=O)c2ccccc2)[C@@H](C)CN([C@@H](C)CO)C(=O)c2cc(NC(=O)C3CCCCC3)ccc2O1,nt,nt,nt,0,nt
Cc1ccc(-n2nc3c(c2NC(=O)c2ccc(S(=O)(=O)N4CCOCC4)cc2)CSC3)c(C)c1,5,34*,13,nt,10
Cn1cnc(S(=O)(=O)N2CC[C@@H]3[C@@H](CO)Nc4ccc(-c5ccccc5F)cc4[C@@H]32)c1,nt,nt,nt,0,nt
C[C@@H]1CN([C@@H](C)CO)C(=O)c2cccc(NS(=O)(=O)c3cn(C)cn3)c2O[C@@H]1CN(C)CC1CC1,nt,nt,nt,0,nt
CN(C)C/C=C/C(=O)Nc1cccc(-c2c[nH]c3ncnc(Oc4ccc(NC(=O)CC(=O)Nc5ccc(F)cc5)cc4F)c23)c1,5,24,-4,nt,24*
O=C(C[n+]1cc(-c2ccc(Cl)c(Cl)c2)n2c1CCC2)N1c2ccccc2Sc2ccccc21,1,21,-21,0,34*
C[C@H](CO)N1C[C@H](C)[C@H](CN(C)C(=O)Cc2ccccc2)Oc2ncc(-c3cncnc3)cc2C1=O,nt,nt,nt,0,nt
COc1ccc(C[C@H]2CCn3cc(nn3)COC[C@@H](Cc3ccccc3)NC2=O)cc1,nt,nt,nt,0,nt
COc1ccc(/C=C/C(=O)c2c(O)cc(C)oc2=O)c(OC)c1,-6,2,45*,nt,0
NC(=O)CSc1nc2scc(-c3ccco3)c2c(=O)n1-c1ccccc1,5,10,21,nt,49*
C[C@@H]1CN([C@@H](C)CO)C(=O)c2cc(NS(=O)(=O)c3ccc(Cl)cc3)ccc2O[C@@H]1CN(C)Cc1ccc(C(F)(F)F)cc1,nt,nt,nt,0,nt
CC(=O)N(C)C[C@@H]1Oc2cc(C3=CCCCC3)ccc2S(=O)(=O)N([C@H](C)CO)C[C@@H]1C,nt,nt,nt,-1,nt
C[C@H](CO)N1C[C@H](C)[C@@H](CN(C)CC2CCCCC2)OCCCC[C@H](C)Oc2ccc(NS(=O)(=O)c3ccc(F)cc3)cc2C1=O,nt,nt,nt,0,nt
CC(=O)N(C)C[C@H]1Oc2cc(C3=CCCCC3)ccc2S(=O)(=O)N([C@@H](C)CO)C[C@H]1C,nt,nt,nt,0,nt
N#C[C@@H]1[C@@H](c2ccc(C#Cc3cccnc3)cc2)[C@@H](CO)N1C(=O)NC1CCCC1,nt,nt,nt,0,nt
COc1cc(-c2nc(-c3ccc4c(c3)-c3ccccc3S4(=O)=O)c(-c3ccccc3)[nH]2)cc(OC)c1O,-2,35*,17,nt,7
CCOC(=O)N1CCN(C(=O)CSCc2ccc(C)cc2)CC1,6.1*,5,-2,nt,8
CC(=O)c1ccc(NC(=O)CSc2nnc(-c3ccco3)c(-c3ccco3)n2)cc1,0,19,-7,0,23*
CCCNC(=O)C[C@H]1CC[C@H]2[C@H](COc3ccc(NC(=O)Cc4ccccc4)cc3C(=O)N2C)O1,nt,nt,nt,0,nt
